{"source": "paper PMC10790741", "about": "(Journal of Pharmacy & Bioallied Sciences, 2023)", "test_system": "male albino mice", "experiment": "Neurotoxicity, rotarod test", "assay_type": "in vivo", "details": "0.5 and 4 h", "how_it_was_run": "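Male albino mice (25–30 g) were trained on a rotating rod (3.2 cm outer diameter, 10 rpm). Test compound was given at 30, 100 and 300 mg/kg, and mice were checked at 0.5 and 4 h. Neurotoxicity was failure to keep balance on the rod for 1 min, across three trials. The toxic dose was the dose at which 50% of animals fell.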", "note": "Entries after “also recorded” stand apart in the source; their conditions may differ."}
{"molecule": "COc1ccc2ccc(C(/C=C/c3c[nH]c4ccccc34)N3C=CC(C(=O)O)C=C3)cc2c1", "note": "(centres unmarked) [5g, (E)-1-(3-(1H-indol-3-yl)-1-(7-methoxynaphthalen-2-yl)allyl)-1,4-dihydropyridine-4-carboxylic acid]", "values": [{"measurement": "Neurotoxicity (result in words)", "value": "neurotoxic; also recorded: motor impairing"}]}
{"molecule": "Cc1ccc2ccc(C(/C=C/c3c[nH]c4ccccc34)N3C=CC(C(=O)O)C=C3)cc2c1", "note": "(centres unmarked) [5i, (E)-1-(3-(1H-indol-3-yl)-1-(7-methylnaphthalen-2-yl)allyl)-1,4-dihydropyridine-4-carboxylic acid]", "values": [{"measurement": "Neurotoxicity (result in words)", "value": "neurotoxic"}]}
